{
  "source": "ChEMBL document CHEMBL5357066",
  "about": "“Development of Novel Membrane Disrupting Lipoguanidine Compounds Sensitizing Gram-Negative Bacteria to Antibiotics” (ACS Med Chem Lett, 2024)",
  "key": {"Staphylococcus aureus [1]": {"tested_on": "Staphylococcus aureus", "experiment": "Antibacterial activity against methicillin resistant Staphylococcus aureus USA 300 assessed as bacterial growth inhibition incubated for overnight by microbroth dilution method", "assay_type": "functional", "procedure,_shortened": "(§1)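 Microbroth dilution in Tryptic Soy Broth. DMSO stocks were diluted in TSB as 2-fold series. Overnight TSB cultures were back-diluted to OD 0.01 and mixed 1:1 with compound. Incubation was overnight at 37 °C. MIC is the lowest concentration with no visible growth (<0.1 OD600). DMSO at equivalent concentrations was checked.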"}, "Acinetobacter baumannii [2]": {"tested_on": "Acinetobacter baumannii", "experiment": "Antibacterial activity against Acinetobacter baumannii ATCC 17978 assessed as bacterial growth inhibition incubated for overnight by microbroth dilution method", "assay_type": "functional", "procedure,_shortened": "(§2)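 Broth microdilution in Tryptic Soy Broth. DMSO stocks were diluted in TSB as 2-fold series. Overnight TSB cultures were back-diluted to OD 0.01 and mixed 1:1 with compound. Incubation was overnight at 37 °C. MIC was the lowest concentration without visible growth (<0.1 OD600). DMSO vehicle was checked at equivalent concentrations.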"}, "Acinetobacter baumannii [3]": {"tested_on": "Acinetobacter baumannii", "experiment": "Synergistic antibacterial activity against Acinetobacter baumannii AYE assessed as fold change in rifampicin MIC at <=0.25 times MIC incubated for overnight by microbroth dilution checkerboard assay relative to rifampicin alone", "assay_type": "functional", "procedure,_shortened": "(§3)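 Checkerboard microdilution under MIC conditions (TSB, overnight, 37 °C). Two-fold series of each agent were combined on one plate before bacteria were added, and single-agent MICs were measured on the same plate. FIC = sum of combination MIC/alone MIC for each agent, taken from the most synergistic well. Three independent repeats, mean ± SD. ≤0.5 was taken as strong synergy and 0.5–<1 as weak.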"}, "Klebsiella pneumoniae [4]": {"tested_on": "Klebsiella pneumoniae", "experiment": "Antibacterial activity against Klebsiella pneumoniae M6 assessed as bacterial growth inhibition incubated for overnight by microbroth dilution method"}, "Escherichia coli [5]": {"tested_on": "Escherichia coli", "experiment": "Synergistic antibacterial activity against Escherichia coli NCTC 12923 assessed as rifampicin MIC at <=0.25 times MIC incubated for overnight by microbroth dilution checkerboard assay", "assay_type": "functional", "procedure,_shortened": "as §3"}, "Pseudomonas aeruginosa [6]": {"tested_on": "Pseudomonas aeruginosa", "experiment": "Antibacterial activity against Pseudomonas aeruginosa PAO1 assessed as bacterial growth inhibition incubated for overnight by microbroth dilution method", "assay_type": "functional", "procedure,_shortened": "as §2"}, "Klebsiella pneumoniae [7]": {"tested_on": "Klebsiella pneumoniae", "experiment": "Synergistic antibacterial activity against […] Klebsiella pneumoniae M6 assessed as rifampicin MIC at <=0.25 times MIC incubated for overnight by microbroth dilution checkerboard assay", "assay_type": "functional", "procedure,_shortened": "(§4)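 Checkerboard run under the MIC conditions (TSB, overnight, 37 °C). Antibiotic and lipoguanidine 2-fold series were combined on one plate before bacteria were added. Growth/no-growth was scored as for the MIC (<0.1 OD600). Single-agent MICs were measured on the same plates. Three independent repeats were done.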"}, "Klebsiella pneumoniae [8]": {"tested_on": "Klebsiella pneumoniae", "experiment": "Synergistic antibacterial activity against Klebsiella pneumoniae NCTC 13368 assessed as fold change in rifampicin MIC at <=0.25 times MIC incubated for overnight by microbroth dilution checkerboard assay relative to rifampicin alone", "assay_type": "functional", "procedure,_shortened": "as §4"}, "Enterococcus faecalis [9]": {"tested_on": "Enterococcus faecalis", "experiment": "Antibacterial activity against vancomycin resistant Enterococcus faecalis NCTC 12201 assessed as bacterial growth inhibition incubated for overnight by microbroth dilution method", "assay_type": "functional", "procedure,_shortened": "as §1"}, "Acinetobacter baumannii [10]": {"tested_on": "Acinetobacter baumannii", "experiment": "Synergistic antibacterial activity against Acinetobacter baumannii AYE assessed as rifampicin MIC at <=0.25 times MIC incubated for overnight by microbroth dilution checkerboard assay", "assay_type": "functional", "procedure,_shortened": "as §3"}, "Pseudomonas aeruginosa [11]": {"tested_on": "Pseudomonas aeruginosa", "experiment": "Synergistic antibacterial activity against Pseudomonas aeruginosa PAO1 assessed as fold change in rifampicin MIC at <=0.25 times MIC incubated for overnight by microbroth dilution checkerboard assay relative to rifampicin alone", "assay_type": "functional", "procedure,_shortened": "(§5)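 Checkerboard microdilution in Tryptic Soy Broth, run like the MIC assay. Overnight TSB cultures were back-diluted to OD 0.01 and added 1:1 to the combined two-fold series of both agents, then incubated overnight at 37 °C. Growth/no-growth was called at <0.1 OD600. MICs alone were read on the same plates. FIC index came from the most synergistic well; three independent repeats, mean ± SD.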"}, "Acinetobacter baumannii [12]": {"tested_on": "Acinetobacter baumannii", "experiment": "Synergistic antibacterial activity against Acinetobacter baumannii ATCC 17978 assessed as bacterial growth inhibition incubated for overnight in presence of PBMN by microbroth dilution method relative to control", "assay_type": "functional", "procedure,_shortened": "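Adapted broth microdilution in TSB. The test compound was in a 2-fold dilution series, with PMBN added at a fixed 30 µg/mL. Bacteria at OD 0.02 were added, and plates were incubated overnight at 37 °C. Growth/no growth was read as for the MIC (<0.1 OD600).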"}, "Escherichia coli [13]": {"tested_on": "Escherichia coli", "experiment": "Synergistic antibacterial activity against Escherichia coli NCTC 12923 assessed as fold change in rifampicin MIC at <=0.25 times MIC incubated for overnight by microbroth dilution checkerboard assay relative to rifampicin alone", "assay_type": "functional", "procedure,_shortened": "as §3"}, "Staphylococcus aureus [14]": {"tested_on": "Staphylococcus aureus", "experiment": "Antibacterial activity against methicillin sensitive Staphylococcus aureus ATCC 9144 assessed as bacterial growth inhibition incubated for overnight by microbroth dilution method", "assay_type": "functional", "procedure,_shortened": "as §1"}, "Staphylococcus aureus [15]": {"tested_on": "Staphylococcus aureus", "experiment": "Antibacterial activity against methicillin resistant Staphylococcus aureus NCTC 13616 assessed as bacterial growth inhibition incubated for overnight by microbroth dilution method", "assay_type": "functional", "procedure,_shortened": "as §1"}, "Klebsiella pneumoniae [16]": {"tested_on": "Klebsiella pneumoniae", "experiment": "Synergistic antibacterial activity against Klebsiella pneumoniae NCTC 13368 assessed as rifampicin MIC at <=0.25 times MIC incubated for overnight by microbroth dilution checkerboard assay", "assay_type": "functional", "procedure,_shortened": "as §3"}, "Pseudomonas aeruginosa [17]": {"tested_on": "Pseudomonas aeruginosa", "experiment": "Antibacterial activity against Pseudomonas aeruginosa NCTC 13437 assessed as bacterial growth inhibition incubated for overnight by microbroth dilution method", "assay_type": "functional", "procedure,_shortened": "as §2"}, "Enterococcus faecium": {"tested_on": "Enterococcus faecium", "experiment": "Antibacterial activity against vancomycin resistant Enterococcus faecium NCTC 12204 assessed as bacterial growth inhibition incubated for overnight by microbroth dilution method", "assay_type": "functional", "procedure,_shortened": "as §1"}, "Klebsiella pneumoniae [18]": {"tested_on": "Klebsiella pneumoniae", "experiment": "Antibacterial activity against ESBL Klebsiella pneumoniae NCTC 13368 assessed as bacterial growth inhibition incubated for overnight by microbroth dilution method"}, "Staphylococcus aureus [19]": {"tested_on": "Staphylococcus aureus", "experiment": "Antibacterial activity against methicillin sensitive Staphylococcus aureus 1199B assessed as bacterial growth inhibition incubated for overnight by microbroth dilution method", "assay_type": "functional", "procedure,_shortened": "as §1"}, "Escherichia coli [20]": {"tested_on": "Escherichia coli", "experiment": "Antibacterial activity against Escherichia coli NCTC 12923 assessed as bacterial growth inhibition incubated for overnight by microbroth dilution method", "assay_type": "functional", "procedure,_shortened": "as §2"}, "Acinetobacter baumannii [21]": {"tested_on": "Acinetobacter baumannii", "experiment": "Antibacterial activity against Acinetobacter baumannii AYE assessed as bacterial growth inhibition incubated for overnight by microbroth dilution method", "assay_type": "functional", "procedure,_shortened": "as §2"}, "Pseudomonas aeruginosa [22]": {"tested_on": "Pseudomonas aeruginosa", "experiment": "Synergistic antibacterial activity against Pseudomonas aeruginosa NCTC 13437 assessed as rifampicin MIC at <=0.25 times MIC incubated for overnight by microbroth dilution checkerboard assay", "assay_type": "functional", "procedure,_shortened": "as §5"}, "Pseudomonas aeruginosa [23]": {"tested_on": "Pseudomonas aeruginosa", "experiment": "Synergistic antibacterial activity against Pseudomonas aeruginosa NCTC 13437 assessed as fold change in rifampicin MIC at <=0.25 times MIC incubated for overnight by microbroth dilution checkerboard assay relative to rifampicin alone", "assay_type": "functional", "procedure,_shortened": "as §5"}, "Acinetobacter baumannii [24]": {"tested_on": "Acinetobacter baumannii", "experiment": "Synergistic antibacterial activity against Acinetobacter baumannii ATCC 17978 assessed as fold change in rifampicin MIC at <=0.25 times MIC incubated for overnight by microbroth dilution checkerboard assay relative to rifampicin alone", "assay_type": "functional", "procedure,_shortened": "as §3"}, "Enterococcus faecalis [25]": {"tested_on": "Enterococcus faecalis", "experiment": "Antibacterial activity against vancomycin sensitive Enterococcus faecalis NCTC 775 assessed as bacterial growth inhibition incubated for overnight by microbroth dilution method"}, "Acinetobacter baumannii [26]": {"tested_on": "Acinetobacter baumannii", "experiment": "Synergistic antibacterial activity against Acinetobacter baumannii ATCC 17978 assessed as rifampicin MIC at <=0.25 times MIC incubated for overnight by microbroth dilution checkerboard assay", "assay_type": "functional", "procedure,_shortened": "as §3"}, "Pseudomonas aeruginosa [27]": {"tested_on": "Pseudomonas aeruginosa", "experiment": "Synergistic antibacterial activity against Pseudomonas aeruginosa PAO1 assessed as rifampicin MIC at <=0.25 times MIC incubated for overnight by microbroth dilution checkerboard assay", "assay_type": "functional", "procedure,_shortened": "as §5"}},
  "data": [
    {"smiles": "CCCCCCCC/C=C\\CCCCCCCCNC(=N)NCCCCNC(=N)N", "values": [
      {"measurement": "MIC", "setting": "Staphylococcus aureus [1]", "value": 2, "unit": "µg/mL"},
      {"measurement": "MIC", "setting": "Acinetobacter baumannii [2]", "value": 8, "unit": "µg/mL"},
      {"measurement": "fold change (FC)", "setting": "Acinetobacter baumannii [3]", "value": ">=4"},
      {"measurement": "MIC", "setting": "Klebsiella pneumoniae [4]", "value": 16, "unit": "µg/mL"},
      {"measurement": "MIC", "setting": "Escherichia coli [5]", "value": 8, "unit": "µg/mL"},
      {"measurement": "MIC", "setting": "Pseudomonas aeruginosa [6]", "value": 128, "unit": "µg/mL"},
      {"measurement": "MIC", "setting": "Klebsiella pneumoniae [7]", "value": 2, "unit": "µg/mL"},
      {"measurement": "fold change (FC)", "setting": "Klebsiella pneumoniae [8]", "value": ">=4"},
      {"measurement": "MIC", "setting": "Enterococcus faecalis [9]", "value": 2, "unit": "µg/mL"},
      {"measurement": "MIC", "setting": "Acinetobacter baumannii [10]", "value": "≤ 0.125", "unit": "µg/mL"},
      {"measurement": "fold change (FC)", "setting": "Pseudomonas aeruginosa [11]", "value": 0},
      {"measurement": "inhibition (INH)", "setting": "Acinetobacter baumannii [12]", "value": "<20", "unit": "%"},
      {"measurement": "fold change (FC)", "setting": "Escherichia coli [13]", "value": 0},
      {"measurement": "MIC", "setting": "Staphylococcus aureus [14]", "value": 4, "unit": "µg/mL"},
      {"measurement": "MIC", "setting": "Staphylococcus aureus [15]", "value": 2, "unit": "µg/mL"},
      {"measurement": "MIC", "setting": "Klebsiella pneumoniae [16]", "value": "≤ 0.125", "unit": "µg/mL"},
      {"measurement": "MIC", "setting": "Pseudomonas aeruginosa [17]", "value": "> 128", "unit": "µg/mL"},
      {"measurement": "MIC", "setting": "Enterococcus faecium", "value": 2, "unit": "µg/mL"},
      {"measurement": "MIC", "setting": "Klebsiella pneumoniae [18]", "value": 128, "unit": "µg/mL"},
      {"measurement": "MIC", "setting": "Staphylococcus aureus [19]", "value": 2, "unit": "µg/mL"},
      {"measurement": "MIC", "setting": "Escherichia coli [20]", "value": 8, "unit": "µg/mL"},
      {"measurement": "MIC", "setting": "Acinetobacter baumannii [21]", "value": 32, "unit": "µg/mL"},
      {"measurement": "MIC", "setting": "Pseudomonas aeruginosa [22]", "value": 16, "unit": "µg/mL"},
      {"measurement": "fold change (FC)", "setting": "Pseudomonas aeruginosa [23]", "value": 0},
      {"measurement": "fold change (FC)", "setting": "Acinetobacter baumannii [24]", "value": ">=4"},
      {"measurement": "MIC", "setting": "Enterococcus faecalis [25]", "value": 2, "unit": "µg/mL"},
      {"measurement": "MIC", "setting": "Acinetobacter baumannii [26]", "value": "≤ 0.125", "unit": "µg/mL"},
      {"measurement": "MIC", "setting": "Pseudomonas aeruginosa [27]", "value": 16, "unit": "µg/mL"}
    ]}
  ]
}
